pIC50, pKi: −log10 of the molar value.
Experiments:
Homo sapiens [1] = species on record: Homo sapiens; assay: Inhibitory activity against aggregation of human platelets; format: functional, organism-based
In short: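 Human platelets were gel-filtered from PRP on Sepharose 2B and used at 3 × 10⁸ platelets/mL with 1 mg/mL fibrinogen. Compounds were added at 37 °C 2 min before activation with 10 µM ADP, with stirring at 1000 rpm at 37 °C. Aggregation was read as the maximal increase in light transmittance. IC50 is the mean over GFP from two to six donors.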

[2] = Oral bioavailability in dog; format: ADME, organism-based, Canis lupus familiaris; details: in vivo
In short: (§1)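 Conscious dogs received compound intravenously and orally, and blood was sampled over time for plasma. Active plasma equivalents were measured by bioassay as inhibition of ¹²⁵I-fibrinogen binding to isolated, immobilized GPIIb/IIIa. Kinetic data points are means from four dogs.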

[3] = target: T1, Integrin alpha-IIb/beta-3 (Homo sapiens, UniProt P05106+P08514); assay: Inhibition of [125I]fibrinogen binding to isolated GPIIb/IIIa; format: protein-complex assay
T1 sequence (P05106 27-788 limits assumed): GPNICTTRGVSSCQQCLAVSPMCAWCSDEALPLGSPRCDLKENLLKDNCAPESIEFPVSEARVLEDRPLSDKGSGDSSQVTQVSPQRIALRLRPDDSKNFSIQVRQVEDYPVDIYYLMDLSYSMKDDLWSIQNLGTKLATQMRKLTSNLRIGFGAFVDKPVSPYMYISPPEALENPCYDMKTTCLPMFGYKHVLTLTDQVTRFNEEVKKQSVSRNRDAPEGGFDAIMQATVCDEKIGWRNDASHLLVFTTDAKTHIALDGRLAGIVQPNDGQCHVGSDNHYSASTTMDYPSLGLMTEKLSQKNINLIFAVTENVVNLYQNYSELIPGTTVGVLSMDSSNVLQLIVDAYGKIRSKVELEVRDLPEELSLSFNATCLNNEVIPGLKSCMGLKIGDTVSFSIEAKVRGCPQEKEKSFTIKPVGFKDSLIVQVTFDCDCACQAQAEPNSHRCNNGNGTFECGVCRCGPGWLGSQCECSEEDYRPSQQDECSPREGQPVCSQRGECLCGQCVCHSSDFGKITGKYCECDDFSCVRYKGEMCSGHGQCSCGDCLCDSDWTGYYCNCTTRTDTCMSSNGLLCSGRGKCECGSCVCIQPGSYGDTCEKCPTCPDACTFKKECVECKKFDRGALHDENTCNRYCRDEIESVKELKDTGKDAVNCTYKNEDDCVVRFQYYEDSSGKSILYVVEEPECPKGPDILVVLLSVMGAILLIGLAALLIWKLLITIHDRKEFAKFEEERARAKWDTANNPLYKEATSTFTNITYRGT
T1 sequence (P08514 32-887 limits assumed): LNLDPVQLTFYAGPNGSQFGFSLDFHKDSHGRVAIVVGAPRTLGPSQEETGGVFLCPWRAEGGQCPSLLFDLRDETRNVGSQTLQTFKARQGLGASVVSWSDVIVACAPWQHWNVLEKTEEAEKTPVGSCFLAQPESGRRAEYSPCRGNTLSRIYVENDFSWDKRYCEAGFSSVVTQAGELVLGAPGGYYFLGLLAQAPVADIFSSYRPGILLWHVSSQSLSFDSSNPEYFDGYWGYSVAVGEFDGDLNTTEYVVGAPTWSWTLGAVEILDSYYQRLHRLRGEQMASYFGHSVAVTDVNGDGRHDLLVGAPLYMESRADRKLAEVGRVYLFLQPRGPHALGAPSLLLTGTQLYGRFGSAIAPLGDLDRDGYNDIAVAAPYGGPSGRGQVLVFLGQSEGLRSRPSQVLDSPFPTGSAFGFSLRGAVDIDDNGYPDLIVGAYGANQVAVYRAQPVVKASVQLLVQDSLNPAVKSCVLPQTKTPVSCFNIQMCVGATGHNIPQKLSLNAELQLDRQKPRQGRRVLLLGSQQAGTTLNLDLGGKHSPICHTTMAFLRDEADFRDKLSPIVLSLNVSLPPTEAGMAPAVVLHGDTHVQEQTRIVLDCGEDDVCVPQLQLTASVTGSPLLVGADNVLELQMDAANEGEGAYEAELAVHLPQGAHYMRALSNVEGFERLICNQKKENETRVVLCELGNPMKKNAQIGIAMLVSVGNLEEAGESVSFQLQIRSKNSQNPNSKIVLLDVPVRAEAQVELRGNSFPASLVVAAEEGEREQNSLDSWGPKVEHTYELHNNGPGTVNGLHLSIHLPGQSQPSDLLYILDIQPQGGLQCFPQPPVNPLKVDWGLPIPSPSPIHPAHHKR
T1 sequence (P08514 891-1039 limits assumed): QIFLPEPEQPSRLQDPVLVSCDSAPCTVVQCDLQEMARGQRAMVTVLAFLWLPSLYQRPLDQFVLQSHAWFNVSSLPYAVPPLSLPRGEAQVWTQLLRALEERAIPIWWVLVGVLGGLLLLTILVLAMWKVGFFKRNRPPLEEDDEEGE

Canis familiaris = species on record: Canis familiaris; assay: Inhibitory activity against dog platelet aggregation in GFP; format: functional, organism-based; details: Canis lupus familiaris
Homo sapiens [4] = species on record: Homo sapiens; assay: Inhibitory activity against platelet rich plasma; format: functional, organism-based
[5] = target: T1, Integrin alpha-IIb/beta-3; assay: Inhibition of [125I]fibrinogen binding to ADP-activated human gel filtered platelets
[6] = Half life from dog blood after oral administration at a dose of 3 mg/kg Expt-2; format: ADME, organism-based, Canis lupus familiaris; design: dose 3 mg/kg, route oral; in short: as §1
[7] = Half life from dog blood after intravenous administration at a dose of 0.3 mg/kg Expt-1; format: ADME, organism-based, Canis lupus familiaris; design: dose 0.3 mg/kg, route intravenous; in short: as §1
[8] = Half life from dog blood after oral administration at a dose of 3 mg/kg Expt-1; format: ADME, organism-based, Canis lupus familiaris; design: dose 3 mg/kg, route oral; in short: as §1
[9] = Half life from dog blood after intravenous administration at a dose of 0.3 mg/kg Expt-2; format: ADME, organism-based, Canis lupus familiaris; design: dose 0.3 mg/kg, route intravenous; in short: as §1

`N=C(N)NCCC[C@@H]1NC(=O)N(CC(=O)N[C@@H](CC(=O)O)C(=O)N[C@H](C(=O)O)c2ccccc2)C1=O` gave a pIC50 (Homo sapiens [1]) of 6.05.

With `CC1(c2ccc(C(=N)N)cc2)NC(=O)N(CC(=O)NC(CC(=O)O)c2ccccc2)C1=O` (stereo unspecified) the bioavailability [2] was 5% and the pIC50 (Homo sapiens [1]) was 6.70.

`C[C@]1(c2ccc(C(=N)N)cc2)NC(=O)N(CC(=O)N[C@@H](CC(=O)O)c2ccccc2)C1=O` gave a pIC50 (Homo sapiens [1]) of 5.22.

`N=C(N)NCCC[C@@H]1NC(=O)N(CC(=O)N[C@@H](CC(=O)O)C(=O)N[C@@H](CO)C(=O)O)C1=O` gave a pIC50 (Homo sapiens [1]) of 5.00.

In the case of `C[C@]1(c2ccc(C(=N)N)cc2)NC(=O)N(CC(=O)N[C@H](CC(=O)O)c2ccccc2)C1=O`, the pIC50 (Homo sapiens [1]) was 5.30.

In the case of `C[C@@]1(c2ccc(C(=N)N)cc2)NC(=O)N(CC(=O)N[C@@H](CC(=O)O)c2ccccc2)C1=O`, the pKi [3] was 9.77, the pIC50 (Canis familiaris) was 7.00 and the pIC50 (Homo sapiens [4]) was 7.00. It also gave a pKi [5] of 8.05, a bioavailability [2] of 10% and a pIC50 (Homo sapiens [1]) of 7.70.

With `C[C@@]1(c2ccc(C(=N)N)cc2)NC(=O)N(CC(=O)N[C@H](CC(=O)O)c2ccccc2)C1=O` the pIC50 (Homo sapiens [1]) was 4.30.

With `CC1(c2ccc(C(=N)N)cc2)NC(=O)N(CC(=O)NC(CC(=O)O)c2ccc3c(c2)OCO3)C1=O` (stereo unspecified) the pIC50 (Homo sapiens [1]) was 7.10.

For `CC1(c2ccc(C(=N)N)cc2)NC(=O)N(CC(=O)NC(CC(=O)O)c2cccnc2)C1=O` (stereo unspecified), the pIC50 (Homo sapiens [1]) was 7.00.

With `CC1(c2ccc(C(=N)N)cc2)NC(=O)N(CC(=O)NC(CC(=O)O)c2cccc3ccccc23)C1=O` (stereo unspecified) the pIC50 (Homo sapiens [1]) was 6.52.

For `CCOC(=O)C[C@H](NC(=O)CN1C(=O)N[C@@](C)(c2ccc(C(=N)N)cc2)C1=O)c1ccccc1` [CARAFIBAN], the half-life [6] was 9.9 h, the half-life [7] was 1.4 h and the half-life [8] was 7.9 h. For the same compound, the bioavailability [2] was 42% and the half-life [9] was 0.8 h.

From ChEMBL document CHEMBL1129321, “Discovery of an orally active non-peptide fibrinogen receptor antagonist” (J Med Chem, 1996)
